In ChEMBL document CHEMBL4725312, “Pre-clinical evidences of the antileishmanial effects of diselenides and selenocyanates” (Bioorg Med Chem Lett, 2020):
Activity calls are given as the source filed them. No cut-off for these calls is given here.

Key:
[1] = Ratio of IC50 for human THP1 cells to IC50 for axenic amastigote state of Leishmania infantum
Procedure, shortened: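 Selectivity index was calculated as the THP-1 cytotoxicity IC50 (24 h exposure) divided by the IC50 against L. infantum amastigotes.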

THP-1 = assay: Cytotoxicity against human THP-1 cells assessed as reduction in cell viability incubated for 24 hrs; assay type: cell-based; details: THP-1, 24 h
Leishmania infantum [2] = assay: Antileishmanial activity against axenic amastigote state of Leishmania infantum incubated for 24 hrs; assay type: functional, organism-based
Leishmania infantum [3] = assay: Antileishmanial activity against axenic amastigote state of Leishmania infantum infected in human THP-1 cells at 3 uM incubated for 48 hrs; assay type: functional, organism-based
Procedure, shortened: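 THP-1 cells infected with L. infantum amastigotes were exposed to compounds at 3 μM for 48 h. Infection rate was the read-out, with autofluorescence correction applied, and results were reported as means.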

[4] = Inhibition of trypanothione reductase (unknown origin)
Procedure, shortened: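 Trypanothione reductase inhibition was expressed as IC50, with mepacrine run alongside as the positive-control TryR inhibitor.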

[5] = Ratio of IC50 for mepacrine to IC50 for test compound for inhibition of trypanothione reductase (unknown origin)
Procedure, shortened: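 Trypanothione reductase inhibition assay, with mepacrine run alongside as the positive-control TryR inhibitor. The value is mepacrine IC50 divided by test-compound IC50 in the same assay.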

Row | Structure (SMILES) | Ratio IC50 [1] | IC50 (THP-1) [µM] | IC50 (Leishmania infantum [2]) [µM] | Activity (Leishmania infantum [3]) | IC50 [4] [µM] | Ratio IC50 [5]
1 | O=C(O)CCC(=O)Nc1ccc([Se][Se]c2ccc(NC(=O)CCC(=O)O)cc2)cc1 | >3.16 | > 25 | 7.9 |  |  | 
2 | CCCCCCCCCCCCCCCCCCOCC(COP(=O)([O-])OCC[N+](C)(C)C)OC (centres undefined) [EDELFOSINE] | 6.01 |  |  | Active |  | 
3 | O=C1C=CC(=O)N1c1ccc([Se][Se]c2ccc(N3C(=O)C=CC3=O)cc2)cc1 | 9.91 | 15.2 | 1.54 | Active | 0.23 | 30
4 | O=C1c2ccccc2C(=O)N1c1ccc([Se][Se]c2ccc(N3C(=O)c4ccccc4C3=O)cc2)cc1 | 11.08 | 23 | 2.07 | Active | 21.8 | 
5 | N#C[Se]c1ccc(NC(=O)CCC(=O)O)cc1 | >2.2 | > 25 | 11.3 |  |  | 
6 | N#C[Se]c1ccc(NC(=O)COCC(=O)O)cc1 |  | > 25 | > 25 |  |  | 
7 | N#C[Se]c1ccc(NC(=O)C2C3C=CC(O3)C2C(=O)O)cc1 (centres undefined) | 7.76 | 21.5 | 3.22 | inactive | 0.54 | 30
8 | COc1cc(OC)cc(C(=O)NC(=[Se])Nc2ccc([Se][Se]c3ccc(NC(=[Se])NC(=O)c4cc(OC)cc(OC)c4)cc3)cc2)c1 | >2.77 | > 25 | 9.22 |  |  | 
9 | O=C(NC(=[Se])Nc1ccc([Se][Se]c2ccc(NC(=[Se])NC(=O)c3cc4ccccc4nc3-c3ccccc3)cc2)cc1)c1cc2ccccc2nc1-c1ccccc1 | 1.34 | 8.5 | 6.18 |  |  | 
10 | N#C[Se]c1ccc(NC(=O)C2CCCCC2C(=O)O)cc1 (centres undefined) | >2.35 | > 25 | 10.6 |  |  | 
11 | N#C[Se]c1ccc(NC(=O)c2ccccc2C(=O)O)cc1 |  | > 25 | > 25 |  |  | 
12 | CSc1ccc(C(=O)NC(=[Se])Nc2ccc([Se][Se]c3ccc(NC(=[Se])NC(=O)c4ccc(SC)cc4)cc3)cc2)cc1 | >1.85 | > 25 | 13.5 |  |  | 
13 | O=C(NC(=[Se])Nc1ccc([Se][Se]c2ccc(NC(=[Se])NC(=O)c3ccno3)cc2)cc1)c1ccno1 | 3.1 | 1.07 | 0.35 |  |  | 
14 | N#C[Se]c1ccc(NC(=O)c2nccnc2C(=O)O)cc1 |  | > 25 | > 25 |  |  | 
15 | N#C[Se]c1ccc(NC(=O)/C=C\C(=O)O)cc1 |  | > 25 | > 25 |  |  | 
16 | O=C(NC(=[Se])Nc1ccc([Se][Se]c2ccc(NC(=[Se])NC(=O)c3sccc3Cl)cc2)cc1)c1sccc1Cl | >4.48 | > 25 | 5.57 |  |  | 
17 | CCCCCCCCCCCCCCCCOP(=O)([O-])OCC[N+](C)(C)C [MILTEFOSINE] | 6.51 |  |  |  |  | 

Row | Structure (SMILES) | Ratio IC50 [1] | IC50 (THP-1) [µM] | IC50 (Leishmania infantum [2]) [µM] | Activity (Leishmania infantum [3]) | IC50 [4] [µM] | Ratio IC50 [5]
18 | O=C(NC(=[Se])Nc1ccc([Se][Se]c2ccc(NC(=[Se])NC(=O)c3ccc4c(c3)OCO4)cc2)cc1)c1ccc2c(c1)OCO2 | 1.35 | 13.5 | 9.98 |  |  | 
19 | O=C(O)C1CCCCC1C(=O)Nc1ccc([Se][Se]c2ccc(NC(=O)C3CCCCC3C(=O)O)cc2)cc1 (centres undefined) | >12.31 | > 25 | 2.03 | Active | 18.5 | 
20 | O=C(NC(=[Se])Nc1ccc([Se][Se]c2ccc(NC(=[Se])NC(=O)c3ccco3)cc2)cc1)c1ccco1 | 11.19 | 7.44 | 0.67 | Active | 9.22 | 
21 | O=C(NC(=[Se])Nc1ccc([Se][Se]c2ccc(NC(=[Se])NC(=O)c3cnc4ccccc4c3)cc2)cc1)c1cnc2ccccc2c1 | 4.15 | 12.8 | 3.08 |  |  | 
22 | O=C(O)C1C2C=CC(O2)C1C(=O)Nc1ccc([Se][Se]c2ccc(NC(=O)C3C4C=CC(O4)C3C(=O)O)cc2)cc1 (centres undefined) | >19.13 | > 25 | 1.31 | Active | 25 | 
23 | O=C(O)/C=C\C(=O)Nc1ccc([Se][Se]c2ccc(NC(=O)/C=C\C(=O)O)cc2)cc1 |  | > 25 | > 25 |  |  | 
24 | CCN(CC)CCCC(C)Nc1c2ccc(Cl)cc2nc2ccc(OC)cc12 (centres undefined) [QUINACRINE] |  |  |  |  | 17 | 
25 | O=C(NC(=[Se])Nc1ccc([Se][Se]c2ccc(NC(=[Se])NC(=O)c3ccc([N+](=O)[O-])cc3)cc2)cc1)c1ccc([N+](=O)[O-])cc1 | >11.01 | > 25 | 2.27 |  |  | 
26 | O=C(O)c1ccccc1C(=O)Nc1ccc([Se][Se]c2ccc(NC(=O)c3ccccc3C(=O)O)cc2)cc1 | >5.47 | > 25 | 4.57 |  |  | 
27 | O=C(NC(=[Se])Nc1ccc([Se][Se]c2ccc(NC(=[Se])NC(=O)c3ccccc3)cc2)cc1)c1ccccc1 |  | > 25 | > 25 |  |  | 
28 | O=C(NC(=[Se])Nc1ccc([Se][Se]c2ccc(NC(=[Se])NC(=O)c3cccs3)cc2)cc1)c1cccs1 | 4.87 | 22.2 | 4.55 |  |  | 
29 | N#C[Se]c1ccc(NC(=O)c2ccccc2-c2ccccc2C(=O)O)cc1 | >2.34 | > 25 | 10.7 |  |  | 
30 | Cc1ccc(C(=O)NC(=[Se])Nc2ccc([Se][Se]c3ccc(NC(=[Se])NC(=O)c4ccc(C)cc4)cc3)cc2)cc1 | >1.66 | > 25 | 15 |  |  | 
31 | O=C(O)COCC(=O)Nc1ccc([Se][Se]c2ccc(NC(=O)COCC(=O)O)cc2)cc1 | >2.06 | > 25 | 12.1 |  |  | 
32 | O=C(NC(=[Se])Nc1ccc([Se][Se]c2ccc(NC(=[Se])NC(=O)c3cc4ccccc4s3)cc2)cc1)c1cc2ccccc2s1 | >1.71 | > 25 | 14.6 |  |  | 
33 | O=C1COCC(=O)N1c1ccc([Se][Se]c2ccc(N3C(=O)COCC3=O)cc2)cc1 | 0.82 | 8.53 | 10.4 |  |  | 
34 | O=C(NC(=[Se])Nc1ccc([Se][Se]c2ccc(NC(=[Se])NC(=O)c3ccc(Cl)cc3)cc2)cc1)c1ccc(Cl)cc1 |  | > 25 | > 25 |  |  | 
